Rows were chosen to be rich in hits. Some 1.3% of all compounds tested hit in one or more screens of this group.
XiGFP reactiv: activators of X-chromosome reactivation in mouse fibroblasts; XiGFP mouse fibroblasts, % GFP-positive cells imaging, 3 d; cells co-treated with 5-aza-dC sensitizer; scaled so ellipticine positive control = 100%; activation, % at 7.58 µM; hit rate 0.055% among 360,000;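 active = mean normalized replicate activation at least 10% and every replicate at or above 10%; inconclusive = only one of the two criteria met; inactive = mean below 10% and not all replicates reach 10%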
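assay system = SV40-immortalized XiGFP fibroblast cells, line 68-5-11 | buffer or medium = DMEM plus 5-aza-dC sensitizer | doses = single-point pinned compound dosing | times = 3-day compound exposure, then 15 min fixation at room temperature | benchmarks = positive control ellipticine, 6 µM final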
S100A4 MyoIIA: blocks human S100A4 binding to myosin IIA peptide. hit rate 0.14% among 360,000. P26447. S100A4/TAMRA-MyoIIA peptide fluorescence polarization. inhibition, % at 10.7 µM. AID 652163;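 active = mean inhibition of at least 70% across replicates, with every replicate also reaching that level; inconclusive = mean inhibition reaches 70% but some replicates fall short; inactive = mean inhibition below 70%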
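Compound dosing: one dose per compound; test system: human S100A4 monomer with TAMRA-labelled myosin IIA peptide; probe or stimulus: TAMRA-labelled myosin IIA heavy-chain peptide probe, 5 nM; medium: HEPES buffer with Ca2+, pH 7.2; schedule: 5 min incubation before reading; benchmarks: neutral control DMSO, positive control TFP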
MLL AF4-AF9 inh: blocks AF4 peptide binding to human AF9 | inhibition, % at 10 µM | hit rate 0.47% among 350,000 | AlphaScreen, biotin-AF4 peptide binding to FLAG-AF9;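 active = every replicate reaching a set inhibition limit, whatever the replicate mean, cut at about 25% in these data; inconclusive = mean inhibition reaches that limit but some replicates miss it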
Casp6 inh: caspase-6 (human) enzyme inhibition | P55212 | purified caspase-6, Z-VEID-R110 cleavage fluorescence | inhibition, % at 12.5 µM | hit rate 0.53% among 350,000;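 active = mean inhibition across replicates at least about 35%, with every replicate also reaching that limit, limit read from the data; inconclusive = only one of the two criteria met; inactive = neither criterion met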
RAD52 anneal inh: inhibitors of human RAD52 DNA annealing. recombinant RAD52 DNA annealing, FRET fluorescence. inhibition, % at 18.7 µM. hit rate 0.46% among 360,000. AID 651710;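 active = every replicate showing at least 50% inhibition; inconclusive = mean inhibition at least 50% but not in every replicate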
RAD54 branch: RAD54 (human) branch migration inhibition; Q92698; RAD54 Holliday junction branch migration, FAM/BHQ fluorescence; inhibition, % at 10.4 µM; hit rate 0.14% among 360,000; AID 602329;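 active = mean normalized replicate activity at least 40 and at least half of replicates scoring 40 or more; inconclusive = only one of the two criteria met; inactive = mean below 40 and under half of replicates reaching 40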;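 also: inhibitors cause a drop in the FAM fluorescence signal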
Target sequence (Q92698 whole entry, looked up): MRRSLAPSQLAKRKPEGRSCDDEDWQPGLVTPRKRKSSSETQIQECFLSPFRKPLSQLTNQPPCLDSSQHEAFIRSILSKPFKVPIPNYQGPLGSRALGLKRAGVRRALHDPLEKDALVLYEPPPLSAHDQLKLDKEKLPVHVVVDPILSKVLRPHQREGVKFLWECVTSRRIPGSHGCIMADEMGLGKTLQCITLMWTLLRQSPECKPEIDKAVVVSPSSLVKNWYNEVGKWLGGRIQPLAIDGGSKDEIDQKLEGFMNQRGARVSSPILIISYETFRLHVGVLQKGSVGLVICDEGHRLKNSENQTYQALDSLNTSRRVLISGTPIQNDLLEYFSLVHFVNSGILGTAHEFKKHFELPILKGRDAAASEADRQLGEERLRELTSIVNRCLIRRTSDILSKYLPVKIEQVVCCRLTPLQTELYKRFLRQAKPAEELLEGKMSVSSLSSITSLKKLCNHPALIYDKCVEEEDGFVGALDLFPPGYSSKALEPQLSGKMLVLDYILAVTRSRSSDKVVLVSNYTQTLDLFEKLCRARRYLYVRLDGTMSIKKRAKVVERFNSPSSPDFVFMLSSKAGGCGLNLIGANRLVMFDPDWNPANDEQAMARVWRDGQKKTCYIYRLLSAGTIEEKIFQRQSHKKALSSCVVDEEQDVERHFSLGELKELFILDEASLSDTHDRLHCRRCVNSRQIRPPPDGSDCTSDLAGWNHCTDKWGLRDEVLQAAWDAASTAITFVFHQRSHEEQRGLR
Hits are given with their value; - = inactive; ? = inconclusive; . = no result shown.

SMILES	XiGFP reactiv	S100A4 MyoIIA	MLL AF4-AF9 inh	Casp6 inh	RAD52 anneal inh	RAD54 branch
CCN1CCN(C2=C(NS(=O)(=O)c3ccc(C)cc3)C(=O)c3ccccc3C2=O)CC1	-	-	-	62.2	-	-
C[C@H](NC(=O)C[C@H]1C[C@@H]2c3cc(NC(=O)CN(C)C)ccc3O[C@@H]2[C@H](CO)O1)c1ccccc1	-	107.6	-	-	-	-
C[C@H](NC(=O)C[C@@H]1CC[C@H](NC(=O)Cc2ccccn2)[C@@H](CO)O1)c1ccccc1	?	-	-	-	-	-
C#CCOCCOCCOCCNc1nc(N2CCOCC2)nc(N2CCN(C(=O)[C@H](CCCCN)n3cc(CN)nn3)CC2)n1	-	-	32	-	-	-
Cc1ccc([C@@H]2[C@@H]3C(=O)N(c4ccccc4)C(=O)[C@@H]3[C@]3(C)C(=O)N(Cc4ccccc4)CC(=O)N23)o1	-	-	-	-	-	-
O=C(CN1C(=O)NC2(CCOc3ccccc32)C1=O)c1ccc(Cl)cc1 (stereo not given)	-	-	-	78	-	-
COc1ccccc1-c1ccc([C@@H]2[C@H](CO)N(CC3CC3)C23CN(S(C)(=O)=O)C3)cc1	-	-	-	-	-	.
Cc1c(Nc2cc(Cl)c3nonc3c2[N+](=O)[O-])c(=O)n(-c2ccccc2)n1C	19	-	-	-	-	.
C[C@@H]1CN([C@@H](C)CO)C(=O)c2cc(NC(=O)c3ccccc3)ccc2O[C@@H](C)CCCCO[C@H]1CN(C)CC1CCCCC1	-	-	27	-	-	-
O=c1[nH]c(N2CCOCC2)cc2ccccc12	-	-	-	96.1	-	-
CC1CCCC(NC(=O)c2cc(S(=O)(=O)N3CCOCC3)ccc2F)C1C (stereo not given)	-	-	-	-	-	.
CCc1ccccc1OCC(=O)OCC(=O)N1CC(=O)Nc2ccccc21	-	-	-	60	-	.
CCO/C=C1/C(=O)N(c2ccccc2OC)C(=O)c2ccccc21	-	-	-	37.7	-	-
O=C(Nc1ccc(C(=O)N2CCCC2)cc1)c1ccc2c(c1)OCO2	.	-	-	44	-	-
COCC(=O)N1C[C@@H](C)[C@@H](OC)CN(C)C(=O)c2ccc(NC(=O)c3ccc(F)cc3)cc2OC[C@H]1C	-	-	-	-	-	-
C[C@@H]1CN([C@H](C)CO)C(=O)Cc2cc(NS(=O)(=O)c3ccc(Cl)cc3)ccc2O[C@H]1CN(C)C(=O)Nc1ccc2c(c1)OCO2	-	.	.	.	.	.
Cn1nc(-c2ccc(Cl)cc2)c2cc(C(=O)NCC3CCCO3)sc21 (stereo not given)	-	-	-	-	-	-
C[C@H](CO)N1C[C@H](C)[C@H](CN(C)Cc2ccc(C(F)(F)F)cc2)Oc2c(NC(=O)Nc3cccc4ccccc34)cccc2C1=O	-	-	-	-	-	-
C/C=C/c1cnc2c(c1)C(=O)N([C@@H](C)CO)C[C@@H](C)[C@@H](CN(C)C(=O)Cc1ccccc1)O2	-	-	-	-	-	-
COc1cccc(CN2CCNC(=O)C2CC(=O)NCCN2CCOCC2)c1OC (stereo not given)	-	-	-	-	-	-
O=C(NCC1CCCCC1)[C@@H]1[C@@H](CO)[C@@H]2Cn3c(ccc(C4=CCCC4)c3=O)[C@H]1N2	-	-	-	-	-	-
COc1cccc(CN(C)Cc2nc3cc(C(F)(F)F)ccc3c(=O)[nH]2)c1	.	-	36.1	-	-	-
Oc1ccc(CN2CCC(Cc3ccccc3)CC2)c2cccnc12	-	-	76.1	-	-	.
